Assay: Toxicity liver stage against HepG2, at 10uM
Format: cell-based
Design: test concentration 10 uM, cell line HepG2-A16-CD81EGFP
Conditions: human, HepG2-A16-CD81EGFP cells; read-out: INHIBITION
How it was run: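 Uninfected HepG2-A16-CD81EGFP cells, 3 × 10^3 per well, 1536-well, plated on prespotted compound at 10 μM final, parasite-free screening media added to match infected plates; puromycin 10 μM positive, DMSO 0.5% negative; run in parallel with 48 h PbLuc assay at 37 °C, 5% CO2; viability by CellTiter-Glo luminescence, normalized to controls.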

Structure (SMILES)	cytotoxicity at 10 µM [%]
C[C@H](NC(=O)N1CCC(Cc2ccccc2)CC1)C(=O)O	-1.65
CC1(NC(=O)Cc2csc(-c3cccc(Cl)c3)n2)CCS(=O)(=O)C1 (stereo not given)	-3.61
CN(C(=O)CCNC(=O)NC1CCCCC1)c1ccccc1	-0.575
Cn1ccnc1CN1C(=O)CO[C@H]2CN(CCCc3ccccc3)C[C@H]21	4.22
COc1ccc(C(=O)N2CC(=O)N(Cc3cccs3)CC(O)C2)cc1 (stereo not given)	4.43
Cc1nn(-c2ncccn2)c2c1C(c1cnn(C)c1C)SCC(=O)N2 (stereo not given)	-46.4
O=C(CCSc1ccccc1)NCC1CCN(Cc2ccsc2)CC1	-6.93
O=C(c1ccccn1)N1CCN(c2ccc(-n3cccc3)nn2)CC1	-13.7
c1cncc(-c2ccc3c(c2)C2(CCNCC2)CC3)c1	4.59
CS(=O)(=O)N1CCOCC2(CCN(C(=O)c3ccco3)CC2)C1	4.29
O=C(COc1ccccc1)N1CCC[C@]2(C[C@@H](OCC3CC3)CO2)C1	-1.69
CCC1(CC)C(=O)NC(=O)N=C1Nc1ccc(C)cc1	-6.34
Cc1nn(C)cc1Cn1cc(Cl)c(N)n1	-5.61
CCn1nc(C)c2ncnc(NCC(=O)N3CCOCC3)c21	3.54
O=C1CC(c2ccc(F)c(F)c2)c2snc(C(=O)O)c2N1 (stereo not given)	6.95
O=C(Cn1cnc2cc3c(cc21)OCCCO3)NC1CCCC1	3.92
CCN(CC)S(=O)(=O)N1CCC(c2c(C(N)=O)sc3ccccc23)C1 (stereo not given)	1.4
O=C(N1CCCC1)N1CCn2c(nnc2C2CCCN2)C1 (stereo not given)	4.12
COc1ccc(CN(C(=O)C2CCCO2)c2ccncc2)cc1 (stereo not given)	1.86
NC(=O)CC1CCCN(c2cncc(OCc3ccccc3)n2)C1 (stereo not given)	17.7
COc1ccc(C(C)NCCc2ccc(NC(C)=O)cc2)cc1F (stereo not given)	6.75
Cc1ccc(CNC(=O)N(C)Cc2ccc([S+](C)[O-])cc2)s1 (stereo not given)	6.75

Structure (SMILES)	cytotoxicity at 10 µM [%]
CC(NC(=O)c1ccc(C(N)=O)cc1)c1cccc(N2CCOC2=O)c1 (stereo not given)	-2.83
CCC(C)(O)CNC(=O)Nc1ccc(C)cc1Br (stereo not given)	-9.95
CC(c1cccnc1)N(C)C(=O)NCCOc1ccc(C#N)cc1 (stereo not given)	-6.17
O=C(NCCc1cccc(Cl)c1)C1CCOCC1	-8.47
COCc1cc(N(C)Cc2ccccn2)nc(C(C)(C)C)n1	12.1
CCn1cnnc1CNC(=O)N1CCOC(c2ccc(Cl)cc2)C1 (stereo not given)	4.13
O=C(CNC1CCc2ncnn2C1)N(Cc1cccs1)C1CC1 (stereo not given)	-3.09
CS(=O)(=O)Nc1cccc(CNC(=O)CCC(=O)c2cccs2)c1	1.73
COc1ccc(CNCc2nnc3n2CC(C(F)(F)F)CC3)cc1 (stereo not given)	3.27
CCS(=O)(=O)N(C)C1CCN(C(=O)c2ccc(C)c(C)c2)CC1	-2.76
Cc1cn2c(n1)CCC(NC(=O)CNS(C)(=O)=O)C2 (stereo not given)	-9.84
OC(COc1ccccc1)CN1CCN(c2nccs2)CC1 (stereo not given)	13.1
Cc1nc2c(c(C)c1CC(=O)NC(C)c1ccccc1)c(=O)[nH]n2C (stereo not given)	-3.44
CS(=O)(=O)CCN1CCC(=Cc2ccccc2)CC1	-2.99
CC(C)(C)OC(=O)N1CC(CC(=O)NCc2ccsc2)C1	5.18
Cn1c(CN2CCN(CC3CCCO3)CC2)nc2ccccc21 (stereo not given)	-25.1
CC(NC(N)=O)C(=O)Nc1ccc(OCc2cccc(F)c2)c(F)c1 (stereo not given)	-12.3
Cc1ccc(-n2cc(C(=O)NCC(C)Cn3cccn3)nn2)cc1 (stereo not given)	-46.2
CN(C)c1cc2c(nn1)CCN(C(=O)c1ccc(-n3cccn3)nc1)C2	-1.86
Cc1cc(CN(C)C(=O)CN2CCCCCC2=O)no1	7.41
CN(C)S(=O)(=O)N1CCN(C(=O)OC(C)(C)C)CC12CCCCC2	3.36
Cc1cccc(C2(C(=O)NCCCn3cccn3)CC2)c1	-7.66

Structure (SMILES)	cytotoxicity at 10 µM [%]
CCc1csc(C2CCCN(C(=O)c3ccnc(N(C)C)c3)C2)n1 (stereo not given)	-6.81
Cc1nc(C)c(CNC(=O)NC(c2nnc3n2CCC3)C(C)C)s1 (stereo not given)	-1.79
O=C(NCC1CC2(CO1)CN(c1ncccn1)C2)C1CCC1 (stereo not given)	-107
CN(C)C(=O)COC1COC2(CCN(c3ncccn3)CC2)C1 (stereo not given)	-72.8
C[C@H]1C[C@H]2CN(C(=O)CCOc3ccccc3)CC[C@H]2O1	-69.3
Cc1ccc(C(=O)N2C[C@@H]3OCCN(C(C)C)[C@@H]3C2)cn1	-81.7
Cn1cc(CN2CCCC23CCN(S(C)(=O)=O)CC3)cn1	-82.1
CN1CCC(c2nnc(CN3CCOCC3)n2C)CC1	-1.16
CC(C)Cc1ncc2c(n1)CN(c1cc(NCCO)nc(N)n1)C2	-2.68
COc1c(F)cc(-c2cccc3c2OC(CN)C3)cc1F (stereo not given)	-53.7
CCN(CC)c1ncccc1CNCc1ccc(-c2ccn[nH]2)s1	6.43
CN(CCc1ccccn1)C(=O)CCC1CCCN(c2cnccn2)C1 (stereo not given)	4.13
CC(C)[C@@H]1CN(S(=O)(=O)Cc2ccccc2)C[C@H]1C(=O)O	-1.05
Cc1nc(N(C)C)nc(-c2cccc(-c3ccn(CCCF)n3)c2)c1C	3.7
CCC[C@@H]1CN(C(=O)c2conc2-c2ccccc2)C[C@H]1N(C)C	2.29
CNC(=O)[C@@H]1C[C@@H](N)CN1C1CCN(Cc2ccccn2)CC1	-53.5
O=C(c1ccc(C2CCCN2)s1)N1CCN(C(=O)N2CCOCC2)CC1 (stereo not given)	0.106
CCOc1ccccc1C(C(=O)O)N(C)Cc1cc(C)[nH]n1 (stereo not given)	9.34
CCC(CO)N(Cc1ccsc1)Cc1c(C)nn(C)c1Cl (stereo not given)	17.8
CCOCc1nc(CSc2ccncc2)n(C)n1	2.87
COc1c(F)cccc1C(=O)N(C)Cc1nc(-c2ccccn2)no1	-1.51
CN(CCN1CCCCCC1)c1nccc(N2CCC(O)C2)n1 (stereo not given)	5.27

Structure (SMILES)	cytotoxicity at 10 µM [%]
CCCOC1CCCN(Cc2nc(-c3ccc(F)cc3F)oc2C)C1 (stereo not given)	-51.1
CCNc1ncc(C)c(-c2cnn(C)c2)n1	-3.73
CC(C)N1CCC(C(=O)N[C@H](C(=O)O)c2cccc(F)c2F)CC1	2.59
O=c1[nH]c(-c2ccc(F)c(F)c2)nc2c1CCNC2	2.06
CCc1nc(NCCc2nc(C)c(C)s2)c2cnn(C)c2n1	6.31
Cc1cccnc1CN(C)C(C(=O)O)c1ccc(C(C)(C)C#N)cc1 (stereo not given)	0.566
CN(CCCC1CCCC1)C(=O)c1cc(CN2CCC(O)CC2)on1	5.21
CCN(CC1CCOCC1)C(=O)Cn1cccc(C(F)(F)F)c1=O	-10.2
Cc1cc(N2CCC3(CCC(=O)N(CCO)C3)CC2)nc(N(C)C)n1	-4.78
O=C(CCn1cc(Cl)cn1)N1CCN(CC2CC2)[C@@H]2CS(=O)(=O)C[C@@H]21	2.28
OCCn1nccc1C1CCN(CCOc2ccccc2F)CC1	-5.25
CCc1ncc2c(n1)CN(Cc1nc(-c3ccoc3)no1)CC2	1.61
CCCc1n[nH]c(C2CN(C(=O)c3ccc[nH]3)CCO2)n1 (stereo not given)	-9.29
COc1cc(C(=O)N(Cc2cnn(C)c2)C(C)C)ccc1OC(C)C	-6.02
Cc1ccccc1C1(C(=O)N2CCCC(n3cncn3)C2)CC1 (stereo not given)	-4.37
CC(=O)NC(CC(=O)Nc1ccc(C)cn1)c1ccccc1 (stereo not given)	-12.5
COCCCNC(=O)CN1CCC(N2CCN(C)C2=O)CC1	-2.54
O=C(CN1CCCC1Cn1cncn1)NCCC1=CCCCC1 (stereo not given)	-16.5
COc1c(C)cnc(CN2CCCC2Cn2nc(C)nc2C)c1C (stereo not given)	-3.21
c1cnc(-c2nc(CN3CCCC3Cn3cncn3)cs2)nc1 (stereo not given)	-9.77
Cc1ccc(C(=O)N2CCN(Cc3ccccc3)CC2)n1C	-1.28
Cc1csc(C2CCCN(C(=O)c3cccc4c3OCO4)C2)n1 (stereo not given)	-4.11

Structure (SMILES)	cytotoxicity at 10 µM [%]
O=C(c1csnn1)N1CCCC(n2cncn2)C1 (stereo not given)	5.81
Cc1nn(C)c(N(C)C)c1CNCc1ccccc1CN(C)C	-0.553
Cn1cnnc1C1CCCN(C(=O)c2n[nH]c3ccccc23)C1 (stereo not given)	0.914
Cc1nn(C)cc1-c1cncn1CCc1ccc2c(c1)OCCO2	11.5
CC(C)N(C)C(=O)C1CCC2(CCNCC2)O1 (stereo not given)	-129
Cn1ccnc1CNC(=O)c1cncc(C2CCNCC2)n1	1.81
Fc1ccc(C2(CNC3=NCCN3)CCCC2)cc1	12.9
Cc1c[nH]c(C2CCCN(Cc3ccccc3C(=O)O)C2)n1 (stereo not given)	-3.3
O=C(NCc1ccco1)[C@H]1CC[C@@H]2[C@@H](CCN2C2CCC2)O1	6.47
CC[C@H]1N(CC2CCOCC2)CCC[C@]12CCC(=O)N2	8.71
Cc1nc[nH]c1CN1CCC2(CC1)CC(Nc1ncccn1)CO2 (stereo not given)	12.2
CCO[C@@H]1CC[C@H]2[C@H]1OCCN2CC1CCOCC1	10.8
CN(C)Cc1cc(=O)n2c(n1)CN(C(=O)Cc1cccs1)CCC2	-2.8
O=C1COC2(CCN(Cc3ccco3)CC2)CN1	-1.49
Cc1cc(CN2C[C@@H]3CCCO[C@@H]3[C@H](Nc3ccccn3)C2)no1	-4.72
COc1ccccc1NCc1cscn1	-0.358
Cc1noc([C@@H]2C[C@H]3CN(Cc4scnc4C)C[C@H]3O2)n1	-136
CN(C)C(=O)N1Cc2nnn(C)c2C(COCc2cccnc2)C1 (stereo not given)	10.8
COCCN1C(=O)CC[C@@H]2[C@H]1CCN2Cc1cccc(C#N)c1	-33.1
COc1ccc(CN2CCO[C@H]3CN(C4CCCC4)CC[C@H]3C2=O)cc1	-138
CN(C)[C@@H]1CCN(C(=O)c2cccc(C#N)c2)[C@H]1Cc1cnn(C)c1	-72.6
Cc1noc(C)c1CNCC1(COc2cccnc2)C[C@@H](O)[C@@H](O)C1 (stereo not given in full)	-2.36

— ChEMBL document CHEMBL4513216, “Probing the Open Global Health Chemical Diversity Library for Multistage-Active Starting Points for Next-Generation Antimalarials” (ACS Infect Dis, 2020)
